From ChEMBL document CHEMBL1129970, “Biologically active conformer of the effector region of human C5a and modulatory effects of N-terminal receptor binding determinants on activity” (J Med Chem, 1997)

Legend:
[1] = species on record: Homo sapiens; assay: Ratio of concentration agonist potency (EC50) to concentration inhibiting [125I]C5a binding (n=3); assay type: functional
Procedure, shortened: (§1)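 Competition binding on freshly isolated intact human PMNs (0.25 × 10⁶) with 20 pM [¹²⁵I]C5a plus unlabeled C5a or peptide. Buffer is 50 mM HEPES, 1 mM CaCl₂, 5 mM MgCl₂, 0.5% BSA. Incubation 60 min at 4 °C, then filtration, ice-cold washes and gamma counting, triplicates. Nonspecific binding defined with 1 mM peptide or 100 nM C5a. Relative affinity = antilog[−(log IC50 C5a − log IC50 peptide)] × 100. The potency/binding ratio is EC50 divided by the binding IC50.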

[2] = species on record: Homo sapiens; assay: Log potency ratio [pD2(C5a)-pD2(peptide)] was determined in human fetal artery; assay type: functional
Procedure, shortened: (§2)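 Human fetal artery smooth muscle contraction; full dose–response curves for recombinant human C5a or each peptide in the same tissue preparation. EC50 is the concentration giving 50% of the maximal response, read relative to the C5a maximum. pD2 = −log EC50 (M), averaged per peptide ± SE. Log potency ratio pD2(C5a) − pD2(peptide) is computed within each experiment. Relative potency = antilog(−Δ) × 100.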

[3] = species on record: Homo sapiens; assay: Log potency ratio [log IC50(C5a)-log IC50(peptide)] was determined in human polymorphonuclear cells (PMN) (n=3); assay type: functional; procedure, shortened: as §1
[4] = species on record: Homo sapiens; assay: Relative potency of peptide for human fetal artery was determined; assay type: functional; procedure, shortened: as §2
[5] = species on record: Homo sapiens; assay: Maximum efficacy relative to C5a (100%) for human polymorphonuclear cells (PMN) was determined (n=4); assay type: functional
Procedure, shortened: (§3)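 Human PMNs pretreated with cytochalasin B (5 μg/mL, 10 min, 37 °C), then 10⁶ cells stimulated for 60 min at 37 °C. β-Glucuronidase in the supernatant is assayed with 0.01 M p-nitrophenyl β-D-glucuronide (0.1 M acetate, pH 4, 18 h) in triplicate. Reaction stopped with glycine pH 10 and read at 415 nm. pD2 is taken from dose–response curves against the C5a EC50. Efficacy is given relative to C5a maximum (100%).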

[6] = species on record: Homo sapiens; assay: Relative affinity for PMN receptor (n=3); assay type: functional; procedure, shortened: as §1
[7] = species on record: Homo sapiens; assay: Spasmogenic activity was measured by the ability to induce smooth muscle contraction in human fetal artery; assay type: functional, Muscle tissue; procedure, shortened: as §2
[8] = species on record: Homo sapiens; assay: Tested for the ability to stimulate beta-glucuronidase release from human polymorphonuclear cells (PMN) (n=4); assay type: functional; procedure, shortened: as §3
[9] = species on record: Homo sapiens; assay: Log potency ratio [pD2(C5a)-pD2(peptide)] was determined for human polymorphonuclear cells (PMN) (n=4); assay type: functional; procedure, shortened: as §3
[10] = species on record: Homo sapiens; assay: Relative potency of peptide to stimulate beta-glucuronidase release from human polymorphonuclear cells (PMN) (n=4); assay type: functional; procedure, shortened: as §3
[11] = species on record: Homo sapiens; assay: (§4) Selectivity of peptide was determined from antilog[pD2(fetal artery)-pD2 (PMN enzyme release)] (n=10); assay type: functional
Procedure, shortened: (§5)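 Selectivity = antilog[pD2(fetal artery) − pD2(PMN β-glucuronidase release)]. pD2 values come from full dose–response curves in each assay, each generated alongside C5a.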

[12] = species on record: Homo sapiens; assay: Effective concentration to stimulate beta-glucuronidase release from human polymorphonuclear cells (PMN) (n=4); assay type: functional; procedure, shortened: as §3
[13] = species on record: Homo sapiens; assay: Tested for inhibition of binding of [125I]C5a to intact human polymorphonuclear cells (PMN) (n=3); assay type: functional; procedure, shortened: as §1
[14] = species on record: Homo sapiens; assay: Effective concentration to induce smooth muscle contraction in human fetal artery; assay type: functional; details: Muscle tissue; procedure, shortened: as §2
[15] = species on record: Homo sapiens; assay: Log potency ratio [pD2(C5a)-pD2(peptide)] was determined in human polymorphonuclear cells (PMN) (n=4); assay type: functional; procedure, shortened: as §3
[16] = Selectivity of peptide was determined from antilog[pD2(fetal artery)-pD2 (PMN enzyme release)] (n=7); assay type: functional; procedure, shortened: as §5
[17] = as §4; assay type: functional; procedure, shortened: as §5
[18] = Selectivity of peptide was determined from antilog[pD2(fetal artery)-pD2 (PMN enzyme release)] (n=12); assay type: functional; procedure, shortened: as §5
[19] = Selectivity of peptide was determined from antilog[pD2(fetal artery)-pD2 (PMN enzyme release)] (n=11); assay type: functional; procedure, shortened: as §5

| EC50 [12] [µM] | EC50 [14] [µM] | SMILES | Mean log concentration ratio [2] | Potency [4] [%] | C5a max [5] [%] | pD2 [7] | pD2 [8] | Potency [10] [%] | Mean log concentration ratio [15] | also measured |
| --- | --- | --- | --- | --- | --- | --- | --- | --- | --- | --- |
|  |  | CSCC[C@H](NC(=O)[C@@H]1CCCN1C(=O)[C@H](CCCCN)NC(=O)[C@H](Cc1ccccc1)NC(=O)[C@H](CO)NC(=O)[C@H](Cc1ccc(O)cc1)NC(=O)CCCCCN)C(=O)N1CCC[C@H]1C(=O)N[C@@H](CC(C)C)C(=O)N[C@H](C)C(=O)N[C@@H](CCCN=C(N)N)C(=O)O [listing 1 of 2 here] | 0.79 | 16 | 180 | 7.16 | 5.51 | 1.2 |  | Ratio [1]: 0.6; Mean log concentration ratio [3]: 4.33; C5a affinity [6]: 0.005%; Mean log concentration ratio [9]: 1.9; Selectivity [11]: 45 |
| 3.1 | 0.07 | CSCC[C@H](NC(=O)[C@@H]1CCCN1C(=O)[C@H](CCCCN)NC(=O)[C@H](Cc1ccccc1)NC(=O)[C@H](CO)NC(=O)[C@H](Cc1ccc(O)cc1)NC(=O)CCCCCN)C(=O)N1CCC[C@H]1C(=O)N[C@@H](CC(C)C)C(=O)N[C@H](C)C(=O)N[C@@H](CCCN=C(N)N)C(=O)O [listing 2 of 2 here] |  |  |  |  |  |  |  | IC50 [13]: 5.5 µM |
|  |  | CSCC[C@H](NC(=O)[C@@H]1CCCN1C(=O)[C@H](CCCCN)NC(=O)[C@H](Cc1ccccc1)NC(=O)[C@H](CO)NC(=O)[C@H](Cc1ccc(O)cc1)NC(=O)CCCCCNC(=O)[C@H](Cc1c[nH]c2ccccc12)NC(=O)[C@@H](N)CC(=O)O)C(=O)N1CCC[C@H]1C(=O)N[C@@H](CC(C)C)C(=O)N[C@H](C)C(=O)N[C@@H](CCCN=C(N)N)C(=O)O [listing 1 of 2 here] | 0.91 | 8.5 | 173 | 6.96 | 5.14 | 0.5 | 2.3 | Selectivity [16]: 66 |
|  |  | CSCC[C@H](NC(=O)[C@@H]1CCCN1C(=O)[C@H](CCCCN)NC(=O)[C@H](Cc1ccccc1)NC(=O)[C@H](CO)NC(=O)[C@H](Cc1ccc(O)cc1)NC(=O)CCCCCNC(=O)[C@H](CCCCN)NC(=O)CNC(=O)[C@@H](N)CCCCN)C(=O)N1CCC[C@H]1C(=O)N[C@@H](CC(C)C)C(=O)N[C@H](C)C(=O)N[C@@H](CCCN=C(N)N)C(=O)O | 0.97 | 11 | 156 | 6.98 | 5.31 | 1 | 1.99 | Selectivity [17]: 47 |
| 7.2 | 0.2 | CSCC[C@H](NC(=O)[C@@H]1CCCN1C(=O)[C@H](CCCCN)NC(=O)[C@H](Cc1ccccc1)NC(=O)[C@H](CO)NC(=O)[C@H](Cc1ccc(O)cc1)NC(=O)CCCCCNC(=O)[C@H](Cc1c[nH]c2ccccc12)NC(=O)[C@@H](N)CC(=O)O)C(=O)N1CCC[C@H]1C(=O)N[C@@H](CC(C)C)C(=O)N[C@H](C)C(=O)N[C@@H](CCCN=C(N)N)C(=O)O [listing 2 of 2 here] |  |  |  |  |  |  |  |  |
|  |  | CSCC[C@H](NC(=O)[C@@H]1CCCN1C(=O)[C@H](CCCCN)NC(=O)[C@H](Cc1ccccc1)NC(=O)[C@H](CO)NC(=O)[C@H](Cc1ccc(O)cc1)NC(=O)CCCCCNC(=O)[C@H](CCCCN)NC(=O)CNC(=O)[C@H](CCCCN)NC(=O)CNC(=O)[C@@H](N)CCCCN)C(=O)N1CCC[C@H]1C(=O)N[C@@H](CC(C)C)C(=O)N[C@H](C)C(=O)N[C@@H](CCCN=C(N)N)C(=O)O | 0.99 | 10 | 173 | 6.98 | 5.18 | 0.6 | 2.2 | Selectivity [18]: 63 |
| 9.3 | 0.1 | CSCC[C@H](NC(=O)[C@@H]1CCCN1C(=O)[C@H](CCCCN)NC(=O)[C@H](Cc1ccccc1)NC(=O)[C@H](CO)NC(=O)[C@H](Cc1ccc(O)cc1)NC(C)=O)C(=O)N1CCC[C@H]1C(=O)N[C@@H](CC(C)C)C(=O)N[C@H](C)C(=O)N[C@@H](CCCN=C(N)N)C(=O)O |  |  |  |  |  |  |  |  |
|  |  | CSCC[C@H](NC(=O)[C@@H]1CCCN1C(=O)[C@H](CCCCN)NC(=O)[C@H](Cc1ccccc1)NC(=O)[C@H](CO)NC(=O)[C@H](Cc1ccc(O)cc1)NC(=O)CNC(=O)CNC(=O)CNC(=O)[C@H](CCCCN)NC(=O)CNC(=O)[C@H](CCCCN)NC(=O)CNC(=O)[C@@H](N)CCCCN)C(=O)N1CCC[C@H]1C(=O)N[C@@H](CC(C)C)C(=O)N[C@H](C)C(=O)N[C@@H](CCCN=C(N)N)C(=O)O | 0.83 | 15 | 177 | 7.14 | 5.71 | 1.8 | 1.74 | Selectivity [19]: 27 |
